Experimental data reported in ChEMBL document CHEMBL4765307, “Design, synthesis and biological activity of novel 2,3,4,5-tetra-substituted thiophene derivatives as PI3Kα inhibitors with potent antitumor activity” (Eur J Med Chem, 2020).
One block for each compound: values may come before it.

How the values were obtained:
[1] = target: PI3-kinase p110-alpha/p85-alpha (Homo sapiens, UniProt P42336); assay: Inhibition of His-tagged human full length PI3Kalpha coexpressed with p85 alpha in baculovirus expression system using PIP2 peptide as substrate incubated for 1 hr in presence ATP by Kinase-Glo assay
PI3-kinase p110-alpha/p85-alpha, sequence (P27986 whole entry): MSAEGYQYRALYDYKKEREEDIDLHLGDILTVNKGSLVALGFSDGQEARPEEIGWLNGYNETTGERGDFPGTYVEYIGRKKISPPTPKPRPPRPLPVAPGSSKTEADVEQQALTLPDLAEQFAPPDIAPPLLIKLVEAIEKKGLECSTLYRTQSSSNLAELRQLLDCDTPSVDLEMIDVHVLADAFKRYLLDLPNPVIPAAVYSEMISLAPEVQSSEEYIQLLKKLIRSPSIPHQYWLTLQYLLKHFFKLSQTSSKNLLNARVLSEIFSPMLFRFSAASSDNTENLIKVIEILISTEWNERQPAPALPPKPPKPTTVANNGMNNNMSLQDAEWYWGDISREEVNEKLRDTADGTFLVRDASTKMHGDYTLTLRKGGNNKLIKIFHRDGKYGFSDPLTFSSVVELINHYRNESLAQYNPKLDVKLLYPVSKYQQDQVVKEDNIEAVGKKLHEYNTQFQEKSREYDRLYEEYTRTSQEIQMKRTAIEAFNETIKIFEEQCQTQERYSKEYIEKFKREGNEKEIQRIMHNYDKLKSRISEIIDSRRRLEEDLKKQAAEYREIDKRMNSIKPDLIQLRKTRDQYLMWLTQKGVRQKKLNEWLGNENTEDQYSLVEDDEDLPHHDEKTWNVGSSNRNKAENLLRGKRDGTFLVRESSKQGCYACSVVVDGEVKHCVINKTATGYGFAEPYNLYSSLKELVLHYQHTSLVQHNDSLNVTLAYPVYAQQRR
PI3-kinase p110-alpha/p85-alpha, sequence (P42336 whole entry): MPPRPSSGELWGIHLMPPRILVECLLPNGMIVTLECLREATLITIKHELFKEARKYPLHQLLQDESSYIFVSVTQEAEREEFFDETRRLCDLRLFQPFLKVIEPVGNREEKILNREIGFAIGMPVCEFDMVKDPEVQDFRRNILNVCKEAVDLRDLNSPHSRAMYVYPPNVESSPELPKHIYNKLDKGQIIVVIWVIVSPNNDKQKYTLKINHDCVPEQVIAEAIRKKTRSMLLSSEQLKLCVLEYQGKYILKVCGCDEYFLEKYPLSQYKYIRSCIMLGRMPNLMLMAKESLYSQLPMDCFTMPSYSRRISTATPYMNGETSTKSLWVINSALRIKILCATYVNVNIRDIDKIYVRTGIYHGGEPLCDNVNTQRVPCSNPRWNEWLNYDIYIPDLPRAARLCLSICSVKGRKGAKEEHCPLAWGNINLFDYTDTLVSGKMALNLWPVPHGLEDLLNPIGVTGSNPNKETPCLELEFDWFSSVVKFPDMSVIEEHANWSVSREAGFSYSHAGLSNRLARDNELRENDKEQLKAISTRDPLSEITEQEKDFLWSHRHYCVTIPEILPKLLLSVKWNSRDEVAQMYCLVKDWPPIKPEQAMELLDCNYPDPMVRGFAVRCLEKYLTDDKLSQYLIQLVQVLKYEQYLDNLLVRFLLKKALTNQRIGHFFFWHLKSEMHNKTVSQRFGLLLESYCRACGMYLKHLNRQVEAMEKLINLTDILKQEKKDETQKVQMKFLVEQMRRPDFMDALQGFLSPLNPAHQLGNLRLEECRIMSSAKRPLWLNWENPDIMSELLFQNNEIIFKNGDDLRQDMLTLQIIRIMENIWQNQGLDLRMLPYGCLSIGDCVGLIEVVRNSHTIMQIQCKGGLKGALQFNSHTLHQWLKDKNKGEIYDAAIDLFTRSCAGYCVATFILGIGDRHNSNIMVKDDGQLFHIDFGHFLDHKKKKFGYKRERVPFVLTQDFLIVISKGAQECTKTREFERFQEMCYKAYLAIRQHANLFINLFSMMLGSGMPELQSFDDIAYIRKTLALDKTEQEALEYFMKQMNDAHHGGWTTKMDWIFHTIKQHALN

[2] = target: PI3K p110 beta/p85 alpha (Homo sapiens, UniProt P42338); assay: Inhibition of N-terminal His6-tagged human recombinant full length PI3Kbeta co-expressed with human recombinant full length P85alpha in baculovirus infected Sf21 cells using PIP2 peptide as substrate incubated for 1 hr in presence ATP by ADP-Glo Kinase Assay
In short: (§1)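 ADP-Glo reagent 1 for 40 min, then reagent 2 with 60 min equilibration before reading. IC50 taken from inhibition curves; average of at least two runs.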

[3] = target: Phosphatidylinositol 4,5-bisphosphate 3-kinase catalytic subunit gamma isoform (Homo sapiens, UniProt P48736); assay: Inhibition of GST-tagged human recombinant PI3Kgamma catalytic domain (468 to 1203 residues) expressed in insect cells using PIP2 peptide as substrate incubated for 1 hr in presence ATP by ADP-Glo Kinase Assay; in short: as §1
Phosphatidylinositol 4,5-bisphosphate 3-kinase catalytic subunit gamma isoform, sequence (P48736 whole entry, the tested form may be a part, canonical isoform): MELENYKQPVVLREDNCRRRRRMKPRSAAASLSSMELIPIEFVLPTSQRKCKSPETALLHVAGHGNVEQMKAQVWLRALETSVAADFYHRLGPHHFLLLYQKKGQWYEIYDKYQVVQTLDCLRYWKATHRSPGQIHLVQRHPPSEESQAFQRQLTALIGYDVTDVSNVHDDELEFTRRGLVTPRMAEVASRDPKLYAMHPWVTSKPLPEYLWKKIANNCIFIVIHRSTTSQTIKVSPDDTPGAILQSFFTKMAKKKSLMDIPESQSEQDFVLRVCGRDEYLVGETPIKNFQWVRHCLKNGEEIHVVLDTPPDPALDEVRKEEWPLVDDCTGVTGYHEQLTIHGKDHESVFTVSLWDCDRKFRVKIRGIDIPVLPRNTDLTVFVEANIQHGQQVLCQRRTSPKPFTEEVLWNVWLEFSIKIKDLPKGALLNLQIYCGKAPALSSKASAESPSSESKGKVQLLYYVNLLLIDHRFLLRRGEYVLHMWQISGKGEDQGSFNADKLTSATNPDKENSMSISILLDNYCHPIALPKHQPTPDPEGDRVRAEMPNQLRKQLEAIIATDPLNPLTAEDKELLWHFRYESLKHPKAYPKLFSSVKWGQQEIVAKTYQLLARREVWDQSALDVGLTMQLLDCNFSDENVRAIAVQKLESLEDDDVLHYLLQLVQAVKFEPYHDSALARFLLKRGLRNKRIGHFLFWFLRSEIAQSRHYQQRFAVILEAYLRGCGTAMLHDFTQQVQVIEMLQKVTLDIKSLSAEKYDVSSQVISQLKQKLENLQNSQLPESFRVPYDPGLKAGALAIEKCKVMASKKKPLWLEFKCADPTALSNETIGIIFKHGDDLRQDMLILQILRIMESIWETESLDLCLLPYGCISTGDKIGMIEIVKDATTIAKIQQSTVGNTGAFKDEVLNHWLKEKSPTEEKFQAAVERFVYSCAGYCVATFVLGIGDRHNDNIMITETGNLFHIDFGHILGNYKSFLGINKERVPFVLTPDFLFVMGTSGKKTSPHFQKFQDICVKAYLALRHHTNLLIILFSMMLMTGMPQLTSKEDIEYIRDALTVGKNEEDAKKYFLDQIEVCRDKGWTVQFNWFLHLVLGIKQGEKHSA

[4] = target: Serine/threonine-protein kinase mTOR (Homo sapiens, UniProt P42345); assay: Inhibition of N-terminal FLAG-tagged human recombinant mTOR (1362 to end residues) using ULight-4E-BP1 (Thr37/46) peptide as substrate incubated for 1 hr in presence of ATP by Lance Ultra assay
In short: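 ULight-4E-BP1 (Thr37/46) peptide with 13 µM ATP; 1 h at room temperature. Stopped with EDTA quench buffer plus Eu-anti-phospho-4E-BP1, 15 min shake and 60 min equilibration, TR-FRET read. IC50 from inhibition curves; average of at least two runs.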

[5] = tested on: U-87 MG; assay: Antiproliferative activity against human U87MG cells harboring PTEN deletion assessed as reduction in cell viability after 3 days by CellTiter-Glo luminescence assay; type: functional, cell-based, U-87MG ATCC; details: 72 h
In short: (§2)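 ATCC lines, 10% FBS: T47D, H1975, H460 in RPMI1640; U87MG in DMEM; A549 in F12K. Seeded 3×10^3 per well the day before, exposed to 3-fold serial dilutions or DMSO for 3 days at 37 °C, 5% CO2; CellTiter-Glo luminescence.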

[6] = tested on: T47D; assay: Antiproliferative activity against human T47D cells harboring PIK3CA mutation assessed as reduction in cell viability after 3 days by CellTiter-Glo luminescence assay; type: functional, cell-based; details: 72 h; in short: as §2
[7] = tested on: NCI-H1975; assay: Antiproliferative activity against human NCI-H1975 cells harboring PIK3CA mutation assessed as reduction in cell viability after 3 days by CellTiter-Glo luminescence assay; type: functional, cell-based; details: NCI-H1975, 72 h; in short: as §2
[8] = tested on: NCI-H460; assay: Antiproliferative activity against human NCI-H460 cells harboring PIK3CA mutation assessed as reduction in cell viability after 3 days by CellTiter-Glo luminescence assay; type: functional, cell-based; details: NCI-H460, 72 h; in short: as §2
[9] = tested on: A549; assay: Antiproliferative activity against human A549 cells assessed as reduction in cell viability after 3 days by CellTiter-Glo luminescence assay; type: functional, cell-based; details: A549, 72 h; in short: as §2
[10] = target: PI3-kinase p110-delta/p85-alpha (Homo sapiens, UniProt O00329); assay: Inhibition of N-terminal His6-tagged human recombinant full length PI3Kdelta co-expressed with human recombinant full length P85alpha in baculovirus infected Sf21 cells using PIP2 peptide as substrate incubated for 2 hrs in presence ATP by ADP-Glo Kinase Assay
PI3-kinase p110-delta/p85-alpha, sequence (P27986 whole entry): as the sequence (P27986 whole entry) above
PI3-kinase p110-delta/p85-alpha, sequence (O00329 whole entry): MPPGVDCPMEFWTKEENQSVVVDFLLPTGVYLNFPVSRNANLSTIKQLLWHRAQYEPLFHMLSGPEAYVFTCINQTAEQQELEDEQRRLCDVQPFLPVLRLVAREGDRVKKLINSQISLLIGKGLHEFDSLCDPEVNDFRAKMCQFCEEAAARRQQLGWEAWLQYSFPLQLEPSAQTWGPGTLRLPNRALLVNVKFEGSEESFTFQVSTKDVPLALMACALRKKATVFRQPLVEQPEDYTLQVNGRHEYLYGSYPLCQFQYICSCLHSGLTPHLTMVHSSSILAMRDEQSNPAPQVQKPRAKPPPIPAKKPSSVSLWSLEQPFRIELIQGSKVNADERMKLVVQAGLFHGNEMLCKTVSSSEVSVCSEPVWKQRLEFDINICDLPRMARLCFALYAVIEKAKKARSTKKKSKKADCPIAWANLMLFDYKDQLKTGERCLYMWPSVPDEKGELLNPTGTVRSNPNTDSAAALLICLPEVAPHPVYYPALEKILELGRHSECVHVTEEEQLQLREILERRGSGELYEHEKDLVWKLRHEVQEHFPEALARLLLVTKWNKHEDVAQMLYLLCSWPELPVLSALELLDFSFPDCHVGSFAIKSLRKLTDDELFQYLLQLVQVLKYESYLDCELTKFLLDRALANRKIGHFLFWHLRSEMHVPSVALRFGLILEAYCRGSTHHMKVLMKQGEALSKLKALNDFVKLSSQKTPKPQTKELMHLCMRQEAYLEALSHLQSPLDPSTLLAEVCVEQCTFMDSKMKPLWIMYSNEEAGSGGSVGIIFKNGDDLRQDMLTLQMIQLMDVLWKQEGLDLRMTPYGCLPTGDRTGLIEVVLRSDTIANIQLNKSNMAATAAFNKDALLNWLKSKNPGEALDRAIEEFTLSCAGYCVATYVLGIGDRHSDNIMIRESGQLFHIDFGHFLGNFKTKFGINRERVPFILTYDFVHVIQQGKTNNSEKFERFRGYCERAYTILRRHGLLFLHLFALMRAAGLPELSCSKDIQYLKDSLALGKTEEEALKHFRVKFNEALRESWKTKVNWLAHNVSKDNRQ
In short: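 ADP-Glo reagent 1 for 40 min, then reagent 2 with 60 min equilibration. IC50 from inhibition curves; average of at least two runs.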

[11] = target: Phosphatidylinositol 4,5-bisphosphate 3-kinase catalytic subunit alpha isoform (Homo sapiens) (UniProt P42336); assay: Inhibition of PI3Kalpha in human T47D cells assessed as inhibition of insulin-stimulated Akt phosphorylation at Ser473 residue at 3 uM preincubated for 2 hrs followed by incubation with insulin for 2 hrs by western blot analysis relative to control; type: cell-based; details: time 4.0 hrs
Phosphatidylinositol 4,5-bisphosphate 3-kinase catalytic subunit alpha isoform (Homo sapiens), sequence (P42336 whole entry, canonical isoform): as the sequence (P42336 whole entry) above
In short: (§3)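 T47D cells given compound at 37 °C for 2 h, then stimulated with 1 µg/mL insulin for 2 h; lysed in RIPA with protease/phosphatase inhibitors and 1 mM PMSF; BCA-normalised SDS-PAGE, PVDF blot probed overnight at 4 °C for total Akt and pAkt Ser473, infrared secondary detection.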

[12] = target: Phosphatidylinositol 4,5-bisphosphate 3-kinase catalytic subunit alpha isoform (Homo sapiens) (UniProt P42336); assay: Inhibition of PI3Kalpha in human T47D cells assessed as inhibition of insulin-stimulated Akt phosphorylation at Ser473 residue at 1 uM preincubated for 2 hrs followed by incubation with insulin for 2 hrs by western blot analysis relative to control; type: cell-based; details: time 4.0 hrs; in short: as §3
[13] = target: Phosphatidylinositol 4,5-bisphosphate 3-kinase catalytic subunit alpha isoform (Homo sapiens) (UniProt P42336); assay: Inhibition of PI3Kalpha in human T47D cells assessed as inhibition of insulin-stimulated Akt phosphorylation at Ser473 residue at 0.3 uM preincubated for 2 hrs followed by incubation with insulin for 2 hrs by western blot analysis relative to control; type: cell-based; details: time 4.0 hrs; in short: as §3
[14] = target: Phosphatidylinositol 4,5-bisphosphate 3-kinase catalytic subunit alpha isoform (Homo sapiens) (UniProt P42336); assay: Inhibition of PI3Kalpha in human T47D cells assessed as inhibition of insulin-stimulated Akt phosphorylation at Ser473 residue at 0.1 uM preincubated for 2 hrs followed by incubation with insulin for 2 hrs by western blot analysis relative to control; type: cell-based; details: time 4.0 hrs; in short: as §3

- IC50 [1]: 835 nM
Compound: N#Cc1c(N2CCOCC2)sc(-c2nc[nH]n2)c1-c1ccc(NC(=O)Nc2ccc(OC(F)(F)F)cc2)cc1

- IC50 [1]: 9.4 nM
Compound: N#Cc1c(N2CCOCC2)sc(-c2nc[nH]n2)c1-c1ccc(NC(=O)N/N=C/c2ccc[nH]2)cc1

- IC50 [1]: 407 nM
Compound: N#Cc1c(N2CCOCC2)sc(-c2nc[nH]n2)c1-c1ccc(NC(=O)Nc2ccc(F)c(Cl)c2)cc1

- IC50 [1]: 239 nM
Compound: N#Cc1c(N2CCOCC2)sc(-c2nc[nH]n2)c1-c1ccc(NC(=O)Nc2cccc(Br)c2)cc1

- IC50 [1]: 35.3 nM
- IC50 [2]: 95 nM
- IC50 [3]: 289 nM
- IC50 [4]: 1660 nM
- IC50 [5]: 3350 nM
- IC50 [6]: 520 nM
- IC50 [7]: 2040 nM
- IC50 [8]: 590 nM
- IC50 [9]: 5520 nM
- IC50 [10]: 238 nM
Compound: N#Cc1c(N2CCOCC2)sc(-c2nc[nH]n2)c1-c1ccc(NC(=O)Nc2ccc(F)cc2)cc1

- IC50 [1]: 95.8 nM
Compound: Cc1ccc(NC(=O)Nc2ccc(-c3c(-c4nc[nH]n4)sc(N4CCOCC4)c3C#N)cc2)cc1

- IC50 [1]: 21.9 nM
Compound: N#Cc1c(N2CCOCC2)sc(-c2nc[nH]n2)c1-c1ccc(NC(=O)N/N=C/c2ccc(O)c(O)c2)cc1

- IC50 [1]: 22.3 nM
- IC50 [2]: 89 nM
- IC50 [3]: 302 nM
- IC50 [4]: 1590 nM
- IC50 [5]: 3980 nM
- IC50 [6]: 410 nM
- IC50 [7]: 1520 nM
- IC50 [8]: 400 nM
- IC50 [9]: 4190 nM
- IC50 [10]: 334 nM
Compound: N#Cc1c(N2CCOCC2)sc(-c2nc[nH]n2)c1-c1ccc(NC(=O)Nc2ccccc2F)cc1

- IC50 [1]: 290 nM
Compound: N#Cc1ccc(NC(=O)Nc2ccc(-c3c(-c4nc[nH]n4)sc(N4CCOCC4)c3C#N)cc2)cc1

- IC50 [1]: 89.8 nM
Compound: N#Cc1c(N2CCOCC2)sc(-c2nc[nH]n2)c1-c1ccc(NC(=O)N/N=C/c2cccc(Br)c2)cc1

- IC50 [1]: 76.6 nM
Compound: N#Cc1c(N2CCOCC2)sc(-c2nc[nH]n2)c1-c1ccc(NC(=O)N/N=C/c2ccccc2)cc1

- IC50 [1]: 403 nM
Compound: N#Cc1c(N2CCOCC2)sc(-c2nc[nH]n2)c1-c1ccc(NC(=O)Nc2ccc(C(F)(F)F)cc2)cc1

- IC50 [1]: 105 nM
Compound: COc1ccccc1NC(=O)Nc1ccc(-c2c(-c3nc[nH]n3)sc(N3CCOCC3)c2C#N)cc1

- IC50 [5]: 2310 nM
- IC50 [6]: 340 nM
- IC50 [7]: 940 nM
- IC50 [8]: 120 nM
- IC50 [9]: 3580 nM
- inhibition [11]: 86%
- inhibition [12]: 83%
- inhibition [13]: 73%
- inhibition [14]: 65%
Compound: N#Cc1ccc(-c2c(-c3ncn[nH]3)sc(N3CCOCC3)c2C#N)c(F)c1

- IC50 [1]: 72 nM
Compound: COc1ccc(/C=N/NC(=O)Nc2ccc(-c3c(-c4nc[nH]n4)sc(N4CCOCC4)c3C#N)cc2)cc1

- IC50 [1]: 20.3 nM
Compound: Cc1cc(/C=N/NC(=O)Nc2ccc(-c3c(-c4nc[nH]n4)sc(N4CCOCC4)c3C#N)cc2)cc(C)c1O

- IC50 [4]: 1460 nM
Compound: Cc1nc(NC(=O)N2CCC[C@H]2C(N)=O)sc1-c1ccnc(C(C)(C)C(F)(F)F)c1 [ALPELISIB]

- IC50 [1]: 5.4 nM
- IC50 [2]: 124 nM
- IC50 [3]: 60 nM
- IC50 [4]: 4060 nM
- IC50 [10]: 15 nM
Compound: N#Cc1ccc(-c2c(-c3nnc[nH]3)sc(N3CCOCC3)c2C#N)c(F)c1

- IC50 [1]: 75.5 nM
Compound: N#Cc1c(N2CCOCC2)sc(-c2nc[nH]n2)c1-c1ccc(NC(=O)N/N=C/c2ccc(F)cc2)cc1

- IC50 [1]: 323 nM
Compound: N#Cc1c(N2CCOCC2)sc(-c2nc[nH]n2)c1-c1ccc(NC(=O)N/N=C/c2c(Cl)cccc2Cl)cc1

- IC50 [1]: 110 nM
Compound: COc1cc(/C=N/NC(=O)Nc2ccc(-c3c(-c4nc[nH]n4)sc(N4CCOCC4)c3C#N)cc2)cc(OC)c1OC

- IC50 [1]: 344 nM
Compound: Cc1cccc(C)c1NC(=O)Nc1ccc(-c2c(-c3nc[nH]n3)sc(N3CCOCC3)c2C#N)cc1

- IC50 [1]: 151 nM
Compound: N#Cc1c(N2CCOCC2)sc(-c2nc[nH]n2)c1-c1ccc(NC(=O)Nc2cccc(F)c2)cc1

- IC50 [1]: 6.5 nM
- IC50 [2]: 53 nM
- IC50 [3]: 274 nM
- IC50 [4]: 416 nM
- IC50 [5]: 22100 nM
- IC50 [6]: 2130 nM
- IC50 [7]: 11200 nM
- IC50 [8]: 2690 nM
- IC50 [9]: 18500 nM
- IC50 [10]: 49 nM
Compound: N#Cc1c(N2CCOCC2)sc(-c2nc[nH]n2)c1-c1ccc(NC(=O)N/N=C/c2ccccn2)cc1

- IC50 [1]: 13.3 nM
- IC50 [2]: 74 nM
- IC50 [3]: 204 nM
- IC50 [4]: 598 nM
- IC50 [5]: 12300 nM
- IC50 [6]: 2680 nM
- IC50 [7]: 12900 nM
- IC50 [8]: 1220 nM
- IC50 [9]: 19400 nM
- IC50 [10]: 74 nM
Compound: N#Cc1c(N2CCOCC2)sc(-c2nc[nH]n2)c1-c1ccc(NC(=O)N/N=C/c2ccco2)cc1

- IC50 [1]: 116 nM
Compound: N#Cc1c(N2CCOCC2)sc(-c2nc[nH]n2)c1-c1ccc(NC(=O)Nc2ccccc2)cc1

- IC50 [1]: 631 nM
Compound: N#Cc1c(N2CCOCC2)sc(-c2nc[nH]n2)c1-c1ccc(NC(=O)N/N=C/c2ccc(OC(F)(F)F)cc2)cc1

- IC50 [1]: 17.7 nM
- IC50 [2]: 43 nM
- IC50 [3]: 440 nM
- IC50 [4]: 489 nM
- IC50 [5]: 13000 nM
- IC50 [6]: 2220 nM
- IC50 [7]: 9760 nM
- IC50 [8]: 1390 nM
- IC50 [9]: 12700 nM
- IC50 [10]: 72 nM
Compound: N#Cc1c(N2CCOCC2)sc(-c2nc[nH]n2)c1-c1ccc(NC(=O)N/N=C/c2cccc(O)c2)cc1
